Experimental data taken from PMC6759879 (Journal of the American Heart Association: Cardiovascular …, 2019).

Tests used:
[1] = tested on: Cx43 CT; assay: EDC cross‐linking of kinase reaction mixtures, Cx43 CT; type: binding; details: peptide at 5, 10 and 25 μmol/L, streptavidin labeling
Summary of the method: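 Kinase mixture as in the PKCε assay, but in 20 mmol/L MOPS pH 7.2 with 30 μg/mL Cx43 CT substrate and varied peptide, 15 min at 37°C. EDC added to 20 mmol/L final and left 1 h at room temperature. Stopped with LDS buffer and boiled 5 min. Run on 18% gels, then Coomassie-stained (bands excised for MS/MS) or blotted for biotin with HRP‑NeutrAvidin.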

[2] = biological target: Cx43 CT (amino acids 255–382) (Rattus norvegicus, UniProt P08050); assay: Surface plasmon resonance, immobilized biotin-peptides, Cx43 CT analyte; type: binding
Cx43 CT (amino acids 255–382), sequence (P08050 255-382): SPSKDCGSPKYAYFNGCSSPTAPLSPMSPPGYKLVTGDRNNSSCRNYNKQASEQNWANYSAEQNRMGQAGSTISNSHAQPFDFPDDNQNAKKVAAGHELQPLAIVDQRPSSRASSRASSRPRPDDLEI
Summary of the method: (§1)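 Biotin-peptides are immobilized at equal RU on a streptavidin chip in HEPES/EDTA/NaCl/Tween‑20, pH 7.4. Analyte is Cx43 CT (wild type or KK/QQ) with GST removed by PreScission protease, injected at several concentrations in random order in 10 mmol/L HEPES, 100 mmol/L NaCl pH 7.4 at 30 μL/min. Regeneration: 50 mmol/L NaOH/1 mol/L NaCl. Biotin-reversed-sequence reference subtracted; mean of 3 runs.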

[3] = tested on: Cx43 CT‐KK/QQ; assay: Surface plasmon resonance, immobilized biotin-peptides, Cx43 CT‐KK/QQ analyte; type: binding; details: analyte 0.5 to 15 μmol/L, reverse control peptide subtracted, mean of 3 runs
Summary of the method: as §1

[4] = tested on: PKCε phosphorylation of Cx43‐CT substrate at Ser368; assay: PKCε Cx43 CT S368 phosphorylation assay; type: biochemical; details: Western blot pS368/total Cx43; biotin-tagged peptides
Summary of the method: (§2)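 PKCε (400 ng/mL, prediluted in HEPES/CHAPS/DTT buffer) is used with wild-type or KK/QQ Cx43‑CT (aa 255–382) substrate at 14 μg/mL, plus peptide. Incubated 12 min at 37°C, quenched in LDS, blotted for pS368, stripped, reprobed for total Cx43. % phosphorylation normalized to PKC+ no-peptide control.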

[5] = tested on: Cx43 CT KK/QQ mutant substrate; assay: PKCε phosphorylation assay with Cx43 CT KK/QQ mutant substrate; type: biochemical; details: biotin‐αCT1 20 μmol/L
Summary of the method: as §2

[6] = tested on: ZO‐1 PDZ2; assay: Protein thermal shift assay, ZO‐1 PDZ2; type: binding; details: 500 μg/mL GST‐PDZ2, 25 to 100 μmol/L peptide, PBS pH 7.4, SYPRO Orange, N=6
Summary of the method: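 Recombinant GST–PDZ2 (500 μg/mL) is mixed with 25–100 μmol/L peptide in PBS pH 7.4 with SYPRO Orange at 8× final. Melt runs from 25°C to 95°C in 0.05 °C/s steps on a real-time PCR instrument, ROX channel, no quencher. Tm is compared against unliganded protein. Six independent runs.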

[7] = tested on: ZO‐1 PDZ2 domain; assay: EDC zero-length cross‐linking to GST ZO‐1 PDZ domains; type: binding; details: biotin‐tagged peptide at 5, 25 and 50 μmol/L, NeutrAvidin labeling
Summary of the method: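 Direct coupling uses purified GST–ZO‑1 PDZ fusion protein from IPTG-induced BL21 at 50 μg/mL with biotinylated peptide in PBS pH 7.5. They react 1 h at room temperature before EDC is added. The mixture is boiled in LDS buffer, run on 18% SDS‑PAGE and blotted for GST or with NeutrAvidin‑HRP by chemiluminescence.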

Row | Sequence | Cx43 CT KK/QQ mutant binding to immobilized biotin-peptide (SPR response) [3] | Cx43 S368 phosphorylation versus PKCε+plus control (in words) [4] | further results
1 | RQPKIWFPNRRKPWKK LPAARIAPR [Peptide M4] |  |  | Cross‐linking to Cx43 CT by EDC [1]: no evidence of cross‐linking
2 | RQPKIWFPNRRKPWKK RPRPAALAI [Peptide M1] | minimal interaction | did not increase Cx43 S368 phosphorylation | Cx43 CT binding to immobilized biotin-peptide (SPR response) ([2]; analyte 0.5 to 15 μmol/L, reverse control peptide subtracted, mean of 3 runs): loss of Cx43 CT binding competence; Phosphorylation of Cx43 CT KK/QQ mutant substrate [5]: Neither αCT1 nor M1 prompted an increase in phosphorylation
3 | RQPKIWFPNRRKPWKK RPRPAALEI [Peptide M2] | minimal interaction | did not increase Cx43 S368 phosphorylation | 
4 | RQPKIWFPNRRKPWKK RPRPDDLBI [Peptide M3] | minimal interaction | did not increase Cx43 S368 phosphorylation | SPR binding kinetics with Cx43 CT (in words) ([2]; inspection of SPR curves): higher initial on rate; Change of ZO‐1 PDZ2 melt temperature (Tm) [6]: evidence of significant interaction
5 | RQPKIWFPNRRKPWKK RPRPDDLE [αCT1‐I] |  | significant increase in PKCε‐mediated phosphorylation of Cx43 CT | Interaction with ZO‐1 PDZ2 by EDC cross‐linking [7]: incompetent to interact with the ZO‐1 PDZ2 domain
